Compound activity: PubChem, Sanford-Burnham Center for Chemical Genomics
In the library only some 1.5% were active in any assay of this set; here they are far more common.
EBI2 block: EBI2 (human) antagonism; EBI2 beta-arrestin recruitment, luminescence, 7a,25-OHC stimulated; 0.81% of 360,000 active; inhibition, % at 5 µM; in the data active = inhibition above about 38%;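 also: enzyme fragment complementation signal reports receptor beta-arrestin coupling in cells; 0% = agonist plus DMSO wells and 100% = wells without agonist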
APJ antagonist: blocks the human apelin receptor APJ | P35414 | CHO-K1 APJ beta-arrestin complementation, luminescence | inhibition, % at 20 µM | 0.32% of 330,000 active | AID 2521;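 active = inhibition above about 40% at 20 µM, limit read from the data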;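 also: cells challenged with 10 nM apelin-13 agonist together with compound; plate controls were apelin-13 plus DMSO wells for no effect and DMSO wells lacking apelin-13 for full effect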
CXCR6 block: inhibitors of human CXCR6 receptor; 0.36% of 360,000 active; inhibition, % at 20 µM; O00574; CHO-K1 PathHunter CXCR6 beta-arrestin, luminescence; in the data active = inhibition above about 34%, passing the limit was not always enough;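 also: antagonist mode with CXCL16 agonist at 10 nM final; 0% = 10 nM CXCL16 with DMSO and 100% = unstimulated wells without agonist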
CCR6 antagonist: blocks CCL20-driven beta-arrestin recruitment at human CCR6; 0.49% of 340,000 active; inhibition, % at 20 µM; AID 493098; CHO-K1 CCR6 PathHunter beta-arrestin, luminescence, CCL20-stimulated; P51684;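 active = compounds whose inhibition of the agonist-driven luminescence signal at 20 µM reaches about 50%, limit read from the data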;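 also: cells stimulated with CCL20 at 14 nM final; plate controls were DMSO with CCL20 for no effect and DMSO without agonist for full effect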
Target sequence (P51684 whole entry, looked up): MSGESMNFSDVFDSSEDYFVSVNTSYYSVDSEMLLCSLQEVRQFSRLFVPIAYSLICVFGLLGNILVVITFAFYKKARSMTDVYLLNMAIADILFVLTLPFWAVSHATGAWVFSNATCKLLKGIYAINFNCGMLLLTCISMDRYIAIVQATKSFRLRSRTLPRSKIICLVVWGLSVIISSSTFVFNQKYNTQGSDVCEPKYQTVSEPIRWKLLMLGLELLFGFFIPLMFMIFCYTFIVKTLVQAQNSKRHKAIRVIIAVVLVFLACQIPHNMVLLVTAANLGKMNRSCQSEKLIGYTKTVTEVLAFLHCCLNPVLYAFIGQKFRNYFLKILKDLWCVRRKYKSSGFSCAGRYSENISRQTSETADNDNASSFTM
APJ ag: APJ receptor agonism. AID 2520. P35414. CHO-K1 APJ PathHunter beta-arrestin, luminescence; 0% DMSO wells, 100% apelin. 0.11% of 330,000 active. activation, % at 20 µM;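 active = activation more than six SD over the plate average, tested at 20 µM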;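 also: 0% = DMSO alone and 100% = apelin-13 at 10 nM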
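assay system = CHO-K1 APJ beta-arrestin complementation cell line | input = cell density 1000 per well | dosing = compound 20 µM once, DMSO 1% | timing = compound 90 min 25 °C, reagent 1 h | measured by = luminescence from split beta-galactosidase complementation, Galacton Star/Emerald II substrate | read-out basis = APJ agonist activity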
Numbers without * were called inactive; / = no result given.

SMILES | EBI2 block | APJ antagonist | CXCR6 block | CCR6 antagonist | APJ ag
O=C1c2ccccc2-c2onc3ccc(Oc4ccccc4)c1c23 | -17 | -6 | 41* | 42 | 16
O=C1/C(=C/c2ccc(O)c(O)c2)SC(=S)N1Nc1ccccc1 | 6 | / | 51* | 61* | /
O=c1[nH]c2ccccc2nc1/C=C/c1ccccc1 | 0 | -6 | 1 | 9 | -3
COc1ccc(CC(=O)Nc2cccc(-c3nnc(-c4cccc(C)c4)o3)c2)cc1OC | -10 | -22 | -8 | 0 | 24*
C=CCSc1nc2ccccc2n1C(=O)/C=C/c1cc(OC)c(OC)c(OC)c1 | 56* | 12 | 25 | 39 | -2
O=C(c1[nH]nc2c1CCc1ccccc1-2)N1CCN(Cc2ccc3c(c2)OCO3)CC1 | 83* | -2 | 3 | 15 | 0
COC(=O)C1=C(C(=O)OC)SC(=C2C(=S)C(C)(C)N(C(=O)C(C)C)c3ccccc32)S1 | 31 | 29 | 32 | 53* | -5
CC(SC(=S)N(C)Cc1cccs1)C(=O)O (configuration not stated) | -1 | 1 | -4 | 10 | 3
COc1ccc(/C=C2\SC(=O)N(CC(=O)NN3CCN(C)CC3)C2=O)cc1OC | -11 | 2 | 6 | 8 | 0
CCOC(=O)C1CCCN(CCC(=O)Nc2cccc(Cl)c2C)C1 (configuration not stated) | -3 | 5 | 6 | -7 | 0
CCN(CC)CCN1C(=O)/C(=C\c2ccc(Cl)c([N+](=O)[O-])c2)SC1=Nc1ccc(OC)cc1 | 73* | 21 | 1 | 25 | -1
O=C(Cc1ccccc1)Nc1cccc(-c2nnc(-c3ccco3)o2)c1 | 30 | 15 | -1 | 36 | -7
CSCCC(NC(=O)c1ccccc1Cl)C(=O)Nc1cccc(S(=O)(=O)N2CCCC2)c1 (configuration not stated) | -5 | -21 | 0 | 4 | -1
O=C(O)c1cc(-c2ccc(/C=N/Nc3ccc([N+](=O)[O-])cn3)o2)ccc1Cl | 4 | / | 24 | 51* | /
CCc1c(C)nc(SCC(=O)NNC(=O)c2ccco2)[nH]c1=O | -2 | 18 | -5 | -3 | 8
CCC(=O)NC(c1ccc(C)cc1)c1cc([N+](=O)[O-])c2cccnc2c1O (configuration not stated) | -1 | / | 51* | 48 | /
COc1ccc(Oc2ccc(/C=C/C(=O)c3ccc(O)cc3)cc2[N+](=O)[O-])cc1 | 79* | 18 | 5 | 43 | -4
O=C1C=C(N2CCOCC2)CCC1 | 0 | -54 | -1 | -3 | -3
O=[N+]([O-])c1cccc(/C=N\N=C2c3ccccc3-c3ccccc32)c1O | -4 | 54* | 43* | 69* | -10
COc1ccccc1N(C(=O)CCl)c1cn(C(C)=O)c2ccccc12 | -8 | 19 | 2 | 8 | -3
CSc1c(C#N)c(N)nc2sc(C(=O)c3ccc(Cl)c(Cl)c3)c(N)c12 | / | -24 | / | 3 | 1
O=[N+]([O-])c1ccc(N2CCOCC2)cc1O | 4 | -6 | 4 | 14 | -3
COC(=O)C1N2C(=O)[C@@H](NC(=O)COc3ccccc3)[C@H]2SC1(C)C (some centres not stated) | -11 | -2 | -4 | 9 | 6
CCOC(=O)CN(C)Cc1cn(C)nc1-c1ccc(Oc2ccccc2)cc1 | 5 | 8 | -2 | -1 | 5
O=C(NC(=S)Nc1ccccc1)c1cc(-c2ccccc2)nc2ccccc12 | 5 | 35 | 29 | 55* | -6
SMILES | EBI2 block | APJ antagonist | CXCR6 block | CCR6 antagonist | APJ ag
CN1N=C(C(C)(C)C)CSC1=Nc1ccccc1 | -5 | -5 | -1 | 18 | -2
O=C(/C=C/c1cccs1)c1ccc(N2CCOCC2)cc1 | 45* | 14 | 1 | 7 | -3
Cc1ccc2nc(-c3ccc(-c4cccc(Cl)c4)cc3)c(NCc3ccccc3)n2c1 | 58* | -37 | 12 | 14 | 3
Cc1cc(Cl)ccc1N=c1ssnc1Cl | 38* | 14 | 14 | 39 | -2
CC(=O)NC(c1ccc(C)cc1)c1cc([N+](=O)[O-])c2cccnc2c1O (configuration not stated) | 14 | 6 | 48* | / | -4
C#CCN(C[C@@H]1[C@@H](OC(=O)NCCCCCC)[C@@H](OC(=O)NCCCCCC)Cn2c(=O)ccc(=O)n21)S(=O)(=O)c1ccc(C)cc1 | 38 | / | 0 | / | /
CC1OC(CC(=O)O)CC2=C1C(=O)c1c(O)cccc1C2=O (configuration not stated) | 8 | / | 74* | 89* | /
Clc1ccccc1C1=CC(c2ccco2)n2ncnc2N1 (configuration not stated) | -2 | -7 | -4 | 12 | -4
Oc1c(I)cc(Cl)c2cccnc12 | 14 | 17 | 36* | 55* | -4
CC1=NC(Nc2nc(C)c3ccccc3n2)=NC(C)(C)C1 | 26 | / | 37 | 58* | /
COCCCn1c(SCc2cccc(C(F)(F)F)c2)nc2cc(OC)c(OC)cc2c1=N | 57* | 13 | 2 | 17 | -1
CCCn1c2ccccc2c2nnc(SCC(=O)Nc3ncccn3)nc21 | 12 | 33 | 43* | 63* | -10
CCN(CC)c1ccc(/C=C2\CCC(/C=C(\C#N)C(=O)Nc3ccccc3F)=C2N2CCOCC2)cc1 | 19 | / | 29 | 91* | /
Cc1cccc(/C(N)=N/OC(=O)Cc2cccc3ccccc23)c1 | 3 | -14 | -14 | -10 | 0
Cc1ccc(C(=O)O/N=C/c2c(N3CCOCC3)n(C)c3ccccc23)cc1 | -11 | -65 | -10 | -40 | 6
CC(=O)Nc1ccc(S(=O)(=O)NC2CC(=O)N(c3ccc4c(c3)OCCO4)C2)cc1 (configuration not stated) | -2 | 2 | 2 | -3 | -4
CN1CCN(c2ccc([N+](=O)[O-])cc2C(=O)c2ccc(Br)cc2)CC1 | 7 | 8 | -2 | 18 | -4
OC(COc1c(Cl)cc(Cl)cc1Cl)CN1CCCCC1 (configuration not stated) | -4 | 9 | 0 | 69* | -6
CCOCCc1c(O)nc(SCC(=O)N2CCOCC2)[nH]c1=O | -11 | 5 | 0 | -12 | -1
O=C1CCN(Cc2ccccc2)CCN1[C@H](CO)Cc1ccccc1 | 4 | 7 | 2 | 2 | 2
CCCN1C(=O)N(c2cccc(C)c2)C(C)(O)CC1(C)C (configuration not stated) | 11 | -5 | -1 | 19 | -4
CCn1cc(C(=O)NCCCO)c(=O)c2cc(F)c(N3CCN(C)CC3)cc21 | 4 | 13 | 6 | 9 | -1
CN(C)c1ccc(/C=C2\SC(=S)N(Nc3ncc(C(F)(F)F)cc3Cl)C2=O)cc1 | 26 | 33 | 29 | 36 | -7
